From PubChem BioAssay
Rows were chosen to be rich in hits. Some 5.7% of all compounds tested hit in one or more screens of this group.
Calb FLC: affects C. albicans growth with fluconazole | actives 0.57% (n = 300,000) | growth inhibition, % (no concentration beside the values) | C. albicans CaCi-2 (fluconazole-resistant clinical isolate) + fluconazole, Alamar Blue growth, 48 h;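 active means growth inhibition above about 58% in most replicates, limit read from the data, passing the limit was not always enough; inconclusive means exactly half the replicates above a set limit; inactive means most replicates below a set limit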;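 further: all wells also contain fluconazole at 8 µg/ml as a sub-toxic cotreatment; 0% = median of DMSO wells and 100% = median of geldanamycin control wells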
Beta cell apopt: beta cell apoptosis inhibition; protection from apoptosis, % (no concentration beside the values); actives 0.8% (n = 300,000); INS-1E cytokine-induced death, ATP luminescence, 48 h; percent of positive-control rescue, neutral wells zero;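 active means Every replicate reaches about 75%, or at least half do and their mean reaches it too, limit read from the data; inconclusive means At least half of replicates reach the limit but their mean does not; inactive means Under half of replicates reach the limit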;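 further: 0% = cytokine-treated negative control wells and 100% = positive control rescue; higher means more ATP so stronger rescue from cytokine killing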
SKKanGAS inh: inhibitors of SKKanGAS S. pyogenes growth in kanamycin (SK-promoter or general growth effect) | inhibition, % at 7.5 µM | actives 1.3% (n = 300,000) | BacTiter-Glo, 6 h;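 active means mean replicate score, as percent of positive control median, at least 50; inconclusive means mean below 50 but one replicate at or above 50; inactive means mean and every replicate below 50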;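 further: strain carries kanamycin resistance gene driven by streptokinase promoter and grows in 40 µg/ml kanamycin; loss of luminescence reflects streptokinase promoter inhibition or plain growth inhibition; 0% = median of DMSO wells and 100% = positive control at its reference dose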
T cruzi repl: T. cruzi replication inhibition | T. cruzi beta-gal in NIH3T3, luminescence, 90 h | inhibition, % (concentration not given with the values) | actives 1.4% (n = 300,000);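 active means mean inhibition across valid replicates above about 55%, limit read from the data; inconclusive means mean below that limit but half or more replicates reach it; inactive means mean below it, under half of replicates reach it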;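 further: signal also drops with host cell toxicity which is not excluded here; 0% = plate median of DMSO wells and 100% = zero luminescence signal; higher percent means less beta-gal luminescence so fewer parasites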
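assay system = mouse NIH/3T3 fibroblasts infected with β-gal-expressing T. cruzi Tulahuen C4 | input = 5,000 NIH/3T3 host cells per well | buffer or medium = DMEM plus 2% FBS | timing = 3 h host attachment, then at least 90 h co-culture | measured by = GalScreen luminescence, 60 min | evaluation = luminescence reflecting intracellular parasite burden, expressed as percent inhibition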
CSC inhib: cancer stem cell inhibition; AID 2717; inhibition, % at 7.5 µM; actives 1.1% (n = 300,000); cancer stem cell-like cells viability, luminescence; in the data active means inhibition above about 75%; inconclusive means no clear call, values can overlap the other calls; tested in HMLE shEcad cells
Mdm2 MdmX PPI: human Mdm2/MdmX binding inhibition; O15151+Q00987; SaOS-2 split-luciferase Mdm2/MdmX complementation, luminescence; inhibition, % at 8 µM; actives 3% (n = 330,000); AID 485346;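 active means inhibition of at least 50% at 8 µM in the primary screen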
Target sequence (O15151 whole entry, looked up): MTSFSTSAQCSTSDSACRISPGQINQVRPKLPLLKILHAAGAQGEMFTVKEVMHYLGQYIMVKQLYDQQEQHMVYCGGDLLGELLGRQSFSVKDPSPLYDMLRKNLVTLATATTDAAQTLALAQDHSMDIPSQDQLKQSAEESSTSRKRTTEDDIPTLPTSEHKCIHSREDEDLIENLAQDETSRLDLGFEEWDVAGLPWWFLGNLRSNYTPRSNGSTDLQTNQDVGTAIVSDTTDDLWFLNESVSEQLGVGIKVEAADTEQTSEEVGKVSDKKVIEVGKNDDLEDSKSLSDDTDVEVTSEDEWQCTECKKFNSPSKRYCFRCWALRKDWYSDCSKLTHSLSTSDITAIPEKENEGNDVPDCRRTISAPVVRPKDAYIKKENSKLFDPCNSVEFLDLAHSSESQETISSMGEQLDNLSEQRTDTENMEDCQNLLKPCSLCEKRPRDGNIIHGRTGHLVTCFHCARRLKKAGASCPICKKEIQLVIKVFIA
Target sequence (Q00987 whole entry, looked up): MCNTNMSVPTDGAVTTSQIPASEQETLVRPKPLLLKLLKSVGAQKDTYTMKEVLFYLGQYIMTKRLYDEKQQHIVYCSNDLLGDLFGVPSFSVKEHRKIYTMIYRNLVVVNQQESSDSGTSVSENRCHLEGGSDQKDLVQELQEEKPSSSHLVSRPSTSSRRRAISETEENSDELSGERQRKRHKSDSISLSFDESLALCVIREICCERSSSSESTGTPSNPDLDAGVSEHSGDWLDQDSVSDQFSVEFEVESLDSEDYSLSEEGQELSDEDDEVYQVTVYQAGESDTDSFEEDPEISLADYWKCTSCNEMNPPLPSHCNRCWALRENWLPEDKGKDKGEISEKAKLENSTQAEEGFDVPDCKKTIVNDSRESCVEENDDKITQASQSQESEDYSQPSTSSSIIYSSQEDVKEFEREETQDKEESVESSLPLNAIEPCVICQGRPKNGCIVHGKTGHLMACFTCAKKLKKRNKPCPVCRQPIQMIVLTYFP
The depositor's hits bear a star; ? = inconclusive; / = no result given.

SMILES	Calb FLC	Beta cell apopt	SKKanGAS inh	T cruzi repl	CSC inhib	Mdm2 MdmX PPI
Cc1cc(C(C)(C)C)ccc1OCCOCCN1CCCC1	-22	-3	7	55*	54	11
CC(C)(C)NS(=O)(=O)c1ccc(NC(=O)C(Sc2ccccc2)c2ccccc2)cc1 (configuration not stated)	?	16	10	56*	52	47
C/C(=N\N1C(=O)CSC1=S)c1ccc(Br)cc1	73*	-3	12	-11	19	-3
CCc1nnc(NC(=O)c2oc3ccccc3c2COC(C)C)s1	/	-5	/	/	3	5
O=C(Cc1ccc(Cl)cc1)Nc1cccc(S(=O)(=O)N2CCCCC2)c1	/	-7	/	/	-10	19
O=C(Nc1nc(-c2ccccc2)cs1)C1CCCCN1S(=O)(=O)c1ccc(Cl)cc1 (configuration not stated)	-4	17	18	78*	31	33
Cc1ccccc1NCc1ccc([N+](=O)[O-])s1	7	-7	7	1	94*	-17
CCC(=O)N1c2ccccc2NC2=C(C(=O)CCC2)C1c1ccc(N(C)C)cc1 (configuration not stated)	-4	/	1	6	-9	25
N=c1c(C(=O)NC2CCCCC2)cc2c(=O)n3ccccc3nc2n1Cc1cccnc1	-5	11	3	37	3	-4
COc1ccc(C(=O)OCC(=O)NC2CCCCCCC2)cc1OC	/	-23	/	/	-7	3
N#Cc1ccccc1Sc1ccccc1C(=O)NCC(c1ccco1)N1CCCC1 (configuration not stated)	-5	-8	1	44	-7	14
CCN(C(=O)COC(=O)c1ccc(C=O)cc1)c1c(N)n(Cc2ccccc2)c(=O)[nH]c1=O	/	3	/	/	-7	-9
CC(C)NCCOCCOc1ccc(Cl)cc1Br	-21	-8	2	50	11	7
Cc1ccc(/C=C/C(=O)OC(C)C(=O)NC2CCCCC2C)o1 (configuration not stated)	-39	/	0	-8	6	7
CSc1ncccc1C(=O)OCC(=O)NC(C)C	-12	-4	-6	-18	-5	-15
CC(C)COc1cccc(-c2cc(C(=O)Nc3ccon3)c3ccccc3n2)c1	7	8	37	21	/	36
Cc1nn(-c2ccccc2)c(Cl)c1C1C(C#N)=C(N)Oc2c1c(C)nn2-c1ccccc1 (configuration not stated)	3	/	-3	13	5	-1
CCCn1c(N2CCN(C(=O)Nc3ccc(Cl)cc3)CC2)nc2ccccc21	-10	1	17	19	19	22
COC(=O)c1cc(C(=O)N2CCN(c3ncccn3)CC2)cc([N+](=O)[O-])c1	16	5	2	8	-10	-14
CC(C)CCN1CCN(Cc2coc3ccccc3c2=O)CC1CCO (configuration not stated)	2	-2	-3	8	-4	8
O=C1CCCCC/C1=N/Nc1ccc(OCc2ccccc2)cc1	94*	-4	0	-1	58	-3
COc1ccc(-n2nc([N+](=O)[O-])c(=NCCC3=CCCCC3)n2O)cc1	3	-3	10	91*	2	-59
Clc1cccc(OCCN2CCNCC2)c1	5	-2	-3	58*	-4	2
Cc1cc(C)n2nc(-c3ccsc3-n3c(C)ccc3C)cc2n1	-5	3	0	55*	-1	-11
O=C1COc2ccc(S(=O)(=O)Nc3ccc4c(c3)OCO4)cc2N1	-12	1	-11	-13	-6	0
SMILES	Calb FLC	Beta cell apopt	SKKanGAS inh	T cruzi repl	CSC inhib	Mdm2 MdmX PPI
CCN1CCCc2cc(CN(CCN3CCOCC3)C(=S)Nc3ccccc3C)ccc21	15	-4	-7	35	9	19
CCCOc1nc2c(c(=O)n(C)c(=O)n2C)n1Cc1cccc2ccccc12	25	103*	8	19	5	24
Cc1cc(C)n(-c2nc(NCC(C)O)c3c4c(sc3n2)CCCC4)n1 (configuration not stated)	2	57	0	23	-1	16
Cc1oc(-c2ccc(Cl)cc2)nc1CN1CCC(C(=O)NCCCN2CCOCC2)CC1	5	-10	4	26	7	22
O=C(CCN1C(=O)/C(=C\c2ccccc2)SC1=S)NNC(=O)c1cccnc1	-29	8	7	6	-1	-2
Cc1cc(C(=O)Nc2ccc(Cl)cc2)n(-c2ccccc2)n1	-7	1	-2	1	-2	-27
CCOc1cccc(/C=C/c2ccc3cccc(O)c3n2)c1OC	?	/	98*	84*	?	11
CC(C)NCC(O)COC1CCC(C(C)(C)C)CC1 (configuration not stated)	-16	0	-6	57*	55	23
CCOCCCn1c(=N)c(C(=O)NCc2ccc3c(c2)OCO3)cc2c(=O)n3ccccc3nc21	-20	/	3	60*	/	14
Cc1ccc(-c2nc(CN3CCCCC3c3cccc(F)c3)c(C)o2)o1 (configuration not stated)	4	-9	-5	9	-2	3
COc1cc(C(=O)OCc2cc(=O)c(O)co2)ccc1OC(F)F	102*	11	-5	7	13	-2
O=C(CCNS(=O)(=O)c1ccc(Br)s1)Nc1ccc(Cl)cc1	36	-4	-11	58*	3	20
CC(C)(C)c1ccc(C(=O)NNc2ccc(F)cc2F)cc1	87*	1	-6	/	28	-2
Cc1cccc(N2CCN(C(=O)CCCn3c(=S)[nH]c4cc5c(cc4c3=O)OCO5)CC2)c1C	-4	7	39	57*	/	34
Cc1ccc(Cl)cc1N1CCN(CC(=O)NC2CCCc3ccccc32)CC1 (configuration not stated)	-17	-3	-4	20	78*	17
COC(=O)c1c(NC(=O)C(=O)NCC2CCCO2)sc2c1CC(C)(C)OC2 (configuration not stated)	9	-3	-5	16	4	17
O=C1NC(=O)C(c2cn(-c3ccccc3)nc2-c2ccc(F)cc2)N1 (configuration not stated)	0	-10	-3	2	/	3
Clc1ccc(-c2ccc(CNCc3ccccn3)o2)cc1	-5	8	57*	0	-8	-12
O=C(COc1ccc(Cl)cc1Cl)Nc1ccc(C(=O)Nc2ccccc2C(=O)O)cc1	-1	-5	62*	-6	-7	30
Cc1ccc2nc(/C(C#N)=C\c3ccc(N4CCOCC4)o3)[nH]c2c1	9	11	9	43	6	-31
CN(CC1CCCO1)S(=O)(=O)c1ccc(C(=O)Nc2nnc(-c3ccccc3)o2)cc1 (configuration not stated)	45	6	84*	50	21	24
CCCn1c(NC(=O)C2COc3ccccc3O2)nc2ccccc21 (configuration not stated)	4	14	97*	52	16	33
